The target of series [1] is Prothrombin (Homo sapiens, UniProt P00734). The series can be described thus: Inhibitory potency against human thrombin.
Series [2] in a line: Ability to double the activated partial thromboplastin time (2x APTT) in human plasma. Type of series: functional.
Series [3] can be described thus: Oral bioavailability of compound in rhesus macaques. It is filed as ADME, organism-based, Macaca mulatta. The following applies: rhesus monkey, in vivo.
Series [4] can be described thus: Oral bioavailability in dog. Type of series: ADME, organism-based, Canis lupus familiaris. The following applies: in vivo.
Series [5] can be described thus: Oral bioavailability of compound in rat. It is filed as ADME, organism-based. The following applies: in vivo.
Series [6] deals with Coagulation factor X (Homo sapiens, UniProt P00742). The series is described as follows: Inhibitory potency of compound against human Coagulation factor Xa.
Series [7] is described as follows: Half-life of compound in dog following p.o. administration of 0.95 mg/kg. Type of series: ADME, organism-based, Canis lupus familiaris. Set-up: dose 0.95 mg/kg, route oral. The settings on record: in vivo, po. A digest of the protocol:
(§1)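 Male beagle dogs (10–12 kg), fasted overnight, were given the inhibitor orally at the stated mg/kg as a solution or suspension in 0.5% methocel. Plasma was stored at –20 °C until HPLC analysis.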

Series [8] is described as follows: Maximum plasma concentration of compound in dog following p.o. administration of 0.95 mg/kg. It is filed as ADME, organism-based, Canis lupus familiaris. Further details: dose 0.95 mg/kg, route oral. The following applies: po. The essentials:
as §1

Series [9] can be described thus: Maximum plasma concentration of compound in dog following p.o. administration of 0.9 mg/kg. Further details: dose 0.9 mg/kg, route oral. It is filed as ADME, organism-based, Canis lupus familiaris. The settings on record: po. A digest of the protocol:
as §1

Series [10] is described as follows: Half-life of compound in dog following p.o. administration of 0.9 mg/kg. Type of series: ADME, organism-based, Canis lupus familiaris. Further details: dose 0.9 mg/kg, route oral. The following applies: in vivo, po. The essentials: as §1
Series [11] in a line: Half-life of compound in dog following p.o. administration of 0.5 mg/kg. Type of series: ADME, organism-based, Canis lupus familiaris. Set-up: dose 0.5 mg/kg, route oral. The following applies: in vivo, po. The essentials: as §1
Series [12] is described as follows: Maximum plasma concentration of compound in dog following p.o. administration of 0.5 mg/kg. The settings on record: po. Set-up: dose 0.5 mg/kg, route oral. Type of series: ADME, organism-based, Canis lupus familiaris. A digest of the protocol:
as §1

The species entered for series [13] is Canis familiaris. The series can be described thus: Half life of compound in dog was determined. It is filed as ADME, organism-based, Canis lupus familiaris. The following applies: in vivo.
Series [14] is described as follows: Maximum plasma concentration of compound in dog following p.o. administration of 1 mg/kg. It is filed as ADME, organism-based, Canis lupus familiaris. Set-up: dose 1 mg/kg, route oral. The settings on record: po. The essentials:
as §1

Series [15] is described as follows: Half-life of compound in dog following p.o. administration of 1 mg/kg. It is filed as ADME, organism-based, Canis lupus familiaris. Further details: dose 1 mg/kg, route oral. The settings on record: in vivo, po. The essentials: as §1
A short description of series [16]: Half life of compound in dog following oral administration. It is filed as ADME, organism-based, Canis lupus familiaris. The settings on record: in vivo. A digest of the protocol:
as §1

Sequence of Coagulation factor X (P00742 41-179 limits assumed): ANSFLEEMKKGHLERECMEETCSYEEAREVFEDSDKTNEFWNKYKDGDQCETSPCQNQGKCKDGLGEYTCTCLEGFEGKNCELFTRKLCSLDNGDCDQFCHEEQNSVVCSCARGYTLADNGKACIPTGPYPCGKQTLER
Sequence of Coagulation factor X (P00742 235-488 limits assumed): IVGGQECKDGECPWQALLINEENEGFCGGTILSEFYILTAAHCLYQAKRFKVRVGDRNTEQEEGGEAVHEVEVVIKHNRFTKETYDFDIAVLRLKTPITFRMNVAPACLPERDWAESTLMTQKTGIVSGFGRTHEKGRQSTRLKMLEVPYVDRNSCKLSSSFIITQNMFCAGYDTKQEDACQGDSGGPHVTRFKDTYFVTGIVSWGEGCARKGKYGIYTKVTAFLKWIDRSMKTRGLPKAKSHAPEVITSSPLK

In series [1], `O=C(Cn1c(Cl)cnc(NCC(F)(F)c2ccccn2)c1=O)NCc1cc(Cl)ccc1-n1cnnn1` showed a Ki of 0.0015 nM. The “2x APTT” value in series [2] came to 0.18 µM.
The compound `O=C(Cn1c(Cl)cnc(NCC(F)(F)c2ccccn2)c1=O)NCc1ccccc1-n1ccnc1` yielded a Ki in series [1] of 6.3 nM. The “2x APTT” value in series [2] amounted to 1.29 µM.
In turn, `O=C(Cn1c(Cl)cnc(NCC(F)(F)c2ccccn2)c1=O)NCc1ncccc1-n1cnnn1` had a Ki in series [1] of 0.14 nM. The “2x APTT” value in [2] was determined as 0.25 µM.
`O=C(Cn1c(Cl)cnc(NCC(F)(F)c2ccccn2)c1=O)NCc1ccccc1-c1csnn1` registered an inhibition constant (Ki) in series [1] of 0.84 nM. Also, the “2x APTT” value in series [2] came out at 0.6 µM.
For the compound `N[C@H](Cc1ccccn1)C(=O)N1CCC[C@H]1CC(=O)NCc1cc(Cl)ccc1-n1cnnn1`, in [1], the inhibition constant (Ki) was 0.4 nM. Moreover, in [2], the “2x APTT” value is 0.2 µM.
In series [1], `O=C(Cn1c(Cl)cnc(NCC(F)(F)c2ccccn2)c1=O)NCc1ccccc1-c1cc[nH]n1` registered a Ki of 5.6 nM. Further, the “2x APTT” value in series [2] came to 2.08 µM.
For the compound `O=C(Cn1c(Cl)cnc(NCC(F)(F)c2cccc[n+]2[O-])c1=O)NCc1cc(Cl)ccc1-n1cncn1`, in series [1], the inhibition constant (Ki) is less than 0.01 nM. Further, the “2x APTT” value in series [2] was found to be 0.2 µM.
Regarding `Cc1nc(N)ccc1CNC(=O)Cn1c(C)cnc(NCCc2ccccc2)c1=O` [L-375378], the bioavailability in series [3] is 60%; in series [4], 91%; in series [5] it was 42%.
Consider `Cn1nnc(-c2ccccc2CNC(=O)Cn2c(Cl)cnc(NCC(F)(F)c3ccccn3)c2=O)n1`, for which the Ki in series [1] was 5.8 nM. Moreover, in series [2], the “2x APTT” value worked out at 1.72 µM.
For `O=C(Cn1ccnc(NCC(F)(F)c2ccccn2)c1=O)NCc1ccccc1-n1cncn1`, in that order: 16 nM and 2.06 µM.
In [1], `N[C@H](Cc1ccccc1)C(=O)N1CCC[C@H]1CC(=O)NCc1ccccc1-n1cncn1` gave a Ki of 1.06 nM.
`N[C@H](Cc1ccccn1)C(=O)N1CCC[C@H]1CC(=O)NCc1ccccc1-n1cncn1` yielded an inhibition constant (Ki) in series [1] of 2 nM. For the same compound, the “2x APTT” value in [2] stood at 0.39 µM.
As to `O=C(Cn1ccnc(NCC(F)(F)c2ccccn2)c1=O)NCc1cc(Cl)ccc1-n1cnnn1`, the Ki stood at 10 nM in [6] and 0.033 nM in series [1]. In series [7], the half-life was 2 h. This compound had a Cmax in series [8] of 1310 nM. Further, the “2x APTT” value in series [2] came out at 0.2 µM.
In turn, `O=C(Cn1c(Cl)cnc(NCC(F)(F)c2ccccn2)c1=O)NCc1ncccc1-n1cncn1` came in with a Ki in series [1] of 0.66 nM. In addition, the “2x APTT” value in series [2] was 0.33 µM.
In the case of `O=C(Cn1c(Cl)cnc(NCC(F)(F)c2ccccn2)c1=O)NCc1ccccc1-c1ncc[nH]1`, in [1], the Ki came to 7.2 nM. The “2x APTT” value in series [2] was 2.88 µM.
With `Cc1ccc(-n2cncn2)c(CNC(=O)CN2C=CN=C(NCC(F)(F)c3ccccn3)C2)c1`, the concentration in series [9] peaked (Cmax) at 1040 nM. In series [1], the Ki turned out to be 0.24 nM. The compound also showed a half-life in series [10] of 1.2 h. Also, the “2x APTT” value in series [2] was 0.33 µM.
`Cc1ccc(NS(=O)(=O)Cc2ccccc2)c(=O)n1CC(=O)NCc1ccccc1-n1cncn1`: the Ki in [1] amounted to 7.3 nM. In [2], the “2x APTT” value was 1.06 µM.
Compound `N[C@H](Cc1ccccc1)C(=O)N1CCC[C@H]1CC(=O)NCc1cc(Cl)ccc1-n1cnnn1` yielded an inhibitory constant (Ki) in [1] of 0.33 nM. Besides, the “2x APTT” value in [2] was 0.23 µM.
`O=C(Cn1ccnc(NCC(F)(F)c2cccc[n+]2[O-])c1=O)NCc1cc(Cl)ccc1-n1cnnn1`: the Ki in series [6] came out at 5 nM; in [1], 0.013 nM. For the same compound, the “2x APTT” value in series [2] came out at 0.12 µM.
Regarding `Cn1nnnc1-c1ccccc1CNC(=O)Cn1c(Cl)cnc(NCC(F)(F)c2ccccn2)c1=O`, in [1], the Ki is 1.2 nM. In addition, in [2], the “2x APTT” value is 0.34 µM.
The compound `O=C(Cn1c(Cl)cnc(NCC(F)(F)c2ccccn2)c1=O)NCc1ccccc1-n1cncn1` came in with an inhibitory constant (Ki) in [1] of 0.45 nM. In series [2], the “2x APTT” value was found to be 0.23 µM. In series [11], this compound had a half-life of 3.5 h. In addition, the highest concentration (Cmax) in series [12] was 1130 nM.
Regarding `O=C(Cn1ccnc(NCC(F)(F)c2cccc[n+]2[O-])c1=O)NCc1ccccc1-n1cnnn1`, the Ki was determined as 370 nM in series [6] and 1.1 nM in series [1]. Further, the “2x APTT” value in series [2] came to 0.42 µM.
`O=C(Cn1c(Cl)cnc(NCC(F)(F)c2cccc[n+]2[O-])c1=O)NCc1ccccc1-n1cnnn1` gave a Ki in series [1] of 0.05 nM. Moreover, the “2x APTT” value in series [2] came to 0.2 µM.
Turning to `O=C(Cn1ccnc(NCC(F)(F)c2cccc[n+]2[O-])c1=O)NCc1cc(Cl)ccc1-n1cncn1`, in [1], the inhibition constant (Ki) stood at 0.085 nM. The “2x APTT” value in series [2] came to 0.26 µM.
In [1], `O=C(Cn1c(Cl)cnc(NCC(F)(F)c2ccccn2)c1=O)NCc1ccccc1-c1nnn[nH]1` showed an inhibition constant (Ki) of 940 nM. This counts as sub-micromolar.
`Cc1ccc(NS(=O)(=O)Cc2ccccc2)c(=O)n1CC(=O)NCc1ccccc1-n1cnnn1` registered an inhibitory constant (Ki) in series [1] of 1.4 nM. Further, the “2x APTT” value in [2] was found to be 0.37 µM.
In turn, `Cc1ccc(NS(=O)(=O)Cc2ccccc2)c(=O)n1CC(=O)NCc1cc(Cl)ccc1-n1cncn1` yielded a Ki in series [1] of 0.16 nM. For the same compound, the “2x APTT” value in series [2] amounted to 0.36 µM.
The compound `O=C(Cn1c(Cl)cnc(NCC(F)(F)c2ccccn2)c1=O)NCc1ncccc1F` [DPOC-4088] had a T1/2 in series [13] of 4.5 h.
On to `Cc1ccc(NS(=O)(=O)Cc2ccccc2)c(=O)n1CC(=O)NCc1cc(Cl)ccc1-n1cnnn1`, for which the inhibition constant Ki was 11 nM in [6] and 0.018 nM in series [1]. The “2x APTT” value in series [2] is 0.23 µM.
For the compound `O=C(Cn1c(Cl)cnc(NCC(F)(F)c2ccccn2)c1=O)NCc1cccc(Cl)c1`, the affinity in series [1], expressed as Ki, was 0.44 nM. In series [2], the “2x APTT” value was found to be 0.79 µM.
`O=C(Cn1ccnc(NCC(F)(F)c2cccc[n+]2[O-])c1=O)NCc1ccccc1-n1cncn1` registered a Ki in [1] of 7.2 nM. Also, the “2x APTT” value in series [2] came out at 0.98 µM.
Regarding `O=C(Cn1c(Cl)cnc(NCC(F)(F)c2ccccn2)c1=O)NCc1ccccc1`, the Ki in series [1] turned out to be 12 nM. For the same compound, the “2x APTT” value in series [2] is 2.68 µM.
`O=C(Cn1c(Cl)cnc(NCC(F)(F)c2cccc[n+]2[O-])c1=O)NCc1ccccc1-n1cncn1` showed a Cmax in series [14] of 860 nM. Further, the half-life in series [15] was 1.4 h. In addition, in [1], the affinity corresponds to a Ki of 0.21 nM. The “2x APTT” value in [2] came out at 0.29 µM.
`O=C(Cn1ccnc(NCC(F)(F)c2ccccn2)c1=O)NCc1ccccc1-n1cnnn1` registered a Ki in [1] of 2.7 nM. Further, the “2x APTT” value in [2] is 0.52 µM.
Take `O=C(Cn1c(Cl)cnc(NCC(F)(F)c2ccccn2)c1=O)NCc1ccccc1-n1cccn1`: affinity in series [1] was put at a Ki of 6.9 nM. Also, in [2], the “2x APTT” value is 1.9 µM.
As for `O=C(Cn1c(Cl)cnc(NCC(F)(F)c2cccc[n+]2[O-])c1=O)NCc1cc(Cl)ccc1-n1cnnn1`, the “2x APTT” value in series [2] is 0.13 µM.
As to `O=C(Cn1c(Cl)cnc(NCC(F)(F)c2ccccn2)c1=O)NCc1ccccc1-n1cnnc1`, in series [1], the Ki amounted to 3.5 nM. Further, the “2x APTT” value in [2] came to 0.52 µM.
In the case of `N[C@@H](C(=O)N1CCC[C@H]1C(=O)NCc1cc(Cl)ccc1Cl)C(c1ccccc1)c1ccccc1`, the half-life in series [16] came out at 1.67 h. In series [4], this compound returned a bioavailability of 45%. Besides, the affinity in [1] corresponds to a Ki of 3 nM.
In [1], `O=C(Cn1c(Cl)cnc(NCC(F)(F)c2ccccn2)c1=O)NCc1ccccc1-n1cnnn1` had an inhibition constant (Ki) of 0.096 nM. Also, the “2x APTT” value in series [2] worked out at 0.22 µM.
In series [1], `O=C(Cn1c(Cl)cnc(NCC(F)(F)c2ccccn2)c1=O)NCc1ccccc1-c1c[nH]cn1` came in with an inhibition constant (Ki) of 4.2 nM. Also, the “2x APTT” value in [2] stood at 1.83 µM.
The matching figures for `O=C(Cn1c(Cl)cnc(NCC(F)(F)c2ccccn2)c1=O)NCc1cc(Cl)ccc1-n1cncn1`: less than 0.01 nM and 0.17 µM.
